According to ChEMBL document CHEMBL4038303, “Simultaneous Drug Targeting of the Promoter MYC G-Quadruplex and BCL2 i-Motif in Diffuse Large B-Cell Lymphoma Delays Tumor Growth” (J Med Chem, 2017):
Calls of active or inactive are those of the source. No cut-off for these calls is given here.

Columns and labels:
Mus musculus [1] = assay: Toxicity in scid mouse xenografted with human U2932 cells assessed as survival at 5 mg/kg, ip administered for 5 consecutive days cotreated with NSC-59276 and CPA; format: organism-based; settings: in vivo
How it was run: (§1)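 SCID mice (6−8 weeks, female or male, serum immunoglobulin ≤20 μg/mL by ELISA) implanted subcutaneously in left flank with 10 × 10^6 U2932 cells in 100 μL saline; pair-matched by tumor volume; dosed ip daily for 5 days; controls received all compound diluents; tumor volume a2 × b/2; outliers by Grubbs' test; two-tailed t test with Šidák–Bonferroni correction.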

Homo sapiens [2] = species: Homo sapiens; assay: Binding affinity to c-myc G-quadruplex DNA in BCL2 and MYC translocation-positive human VAL cells assessed as downregulation of MYC protein levels up to 3 uM after 24 hrs by Western blot analysis
How it was run: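 Cell lines treated 24 h with compound up to 3 μM, with untreated and DMSO-treated controls. Lysates (20 μg total protein) probed by Western blot for BCL2 or MYC with antibodies at 1:1000; actin as loading control. Blots representative of triplicate experiments.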

Homo sapiens [3] = species: Homo sapiens; assay: Binding affinity to BLC2 i-motif promoter DNA in BCL2 and MYC translocation-positive human VAL cells assessed as downregulation of BLC2 mRNA levels up to 3 uM after 24 hrs by qPCR method
How it was run: (§2)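 DLBCL lines grown in RPMI with 10% FBS (SUDHL4 15% FBS) and penicillin/streptomycin. Cells exposed for 24 h to rising concentrations up to 3 μM; DMSO as vehicle control. Total RNA isolated, target mRNA measured by TaqMan real-time qPCR, normalized to TBP and expressed relative to untreated cells; triplicate experiments, two-tailed t test.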

Homo sapiens [4] = species: Homo sapiens; assay: Binding affinity to c-myc G-quadruplex DNA in MYC translocation-positive and BCL2 amplification-positive human U2932 cells assessed as downregulation of MYC mRNA levels after 24 hrs by qPCR method; how it was run: as §2
Homo sapiens [5] = species: Homo sapiens; assay: Binding affinity to c-myc G-quadruplex DNA in human HT cells assessed as downregulation of MYC mRNA levels at 0.25 to 3 uM after 6 hrs by qPCR method; format: cell-based
Homo sapiens [6] = species: Homo sapiens; assay: Binding affinity to c-myc G-quadruplex DNA in MYC translocation-positive and BCL2 amplification-positive human U2932 cells assessed as downregulation of MYC mRNA levels at 0.25 to 3 uM after 6 hrs by qPCR method
U2932 [7] = assay: Potentiation of CPA-induced antitumor activity against human U2932 cells xenografted in SCID mouse assessed as reduction in tumor burden at 2.5 mg/kg, ip administered for 5 consecutive days measured up to 10 days post first treatement; format: functional, organism-based
How it was run: (§3)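 SCID mice bearing subcutaneous left-flank U2932 xenografts (10 × 10^6 cells in saline), pair-matched by tumor volume. Test agent given ip daily for 5 days with 50 mg/kg CPA; diluent-treated and CPA-alone controls. Tumor volume estimated as a2 × b/2 from smallest and largest diameters. Grubbs' test for outliers; two-tailed Student's t test.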

U2932 [8] = assay: Potentiation of CPA-induced antitumor activity against human U2932 cells xenografted in SCID mouse assessed as reduction in tumor burden at 5 mg/kg, ip administered for 5 consecutive days measured up to 10 days post first treatement; format: functional, organism-based; how it was run: as §3
Mus musculus [9] = assay: Reduction in Myc mRNA level in SCID mouse xenografted with human U2932 cells at 2.5 to 5 mg/kg, ip administered for 5 consecutive days cotreated with CPA by qPCR method; format: functional, organism-based
How it was run: (§4)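 Tumors from U2932 xenograft SCID mice given ip treatment daily for 5 days were harvested. Total RNA was taken from the same tumor preparations used for protein lysates, and MYC or BCL2 mRNA was quantified by TaqMan qPCR normalized to TBP. Comparisons were made with diluent-treated mice or CPA-only mice.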

Mus musculus [10] = assay: Effect on BCL2 mRNA level in SCID mouse xenografted with human U2932 cells at 2.5 to 5 mg/kg, ip administered for 5 consecutive days cotreated with CPA by qPCR method; format: functional, organism-based; how it was run: as §4
Homo sapiens [11] = species: Homo sapiens; assay: Stabilization of c-myc G-quadruplex DNA in MYC translocation-positive and BCL2 amplification-positive human U2932 cells assessed as potentiation of CPA-induced apoptosis by measuring increase in caspase-3 activity at 3 uM after 24 hrs in presence of NSC-59276 by AFC based fluorescence assay (reference value: 30%)
Homo sapiens [12] = species: Homo sapiens; assay: Stabilization of c-myc G-quadruplex DNA in BCL2 translocation-positive human SUDHL4 cells assessed as potentiation of CPA-induced apoptosis by measuring increase in caspase-3 activity at 3 uM after 24 hrs in presence of NSC-59276 by AFC based fluorescence assay (reference value: 30%)
Mus musculus [13] = assay: Reduction in Myc mRNA level in SCID mouse xenografted with human U2932 cells at 10 mg/kg, ip administered for 5 consecutive days cotreated with CPA and NSC-59276 by qPCR method; format: functional, organism-based; how it was run: as §4
U2932 [14] = assay: Potentiation of CPA-induced antitumor activity against human U2932 cells xenografted in SCID mouse assessed as tumor growth inhibition at 7.5 mg/kg, ip for 5 days cotreated with 10 mg/kg NSC-59276 measured on day 12 post first treatment (reference value: 67%); format: functional
How it was run: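 U2932 DLBCL cells (10 × 10^6 in 100 μL sterile saline, viability >91%) injected subcutaneously into left flank of SCID mice (6−8 weeks, immunoglobulin ≤20 μg/mL). Mice pair-matched by tumor volume. Drugs given ip daily for 5 days, CPA 30 mg/kg; controls received all diluents. Tumor volume = a2 × b/2 (a smallest, b largest diameter); n = 5−8; Grubbs' test for outliers.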

Mus musculus [15] = assay: Reduction in Myc mRNA level in tumor of SCID mouse xenografted with human U2932 cells at 5 to 7.5 mg/kg, ip administered for 5 consecutive days cotreated with CPA and NSC-59276 by qPCR method; format: functional, organism-based; how it was run: as §4
Mus musculus [16] = assay: Toxicity in scid mouse xenografted with human U2932 cells assessed as change in body weight at 5 to 7.5 mg/kg, ip administered for 5 consecutive days in presence of CPA; format: organism-based; settings: in vivo
How it was run: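 In the follow-up U2932 subcutaneous xenograft study in SCID mice (pair-matched by tumor volume, n = 5−8), compound at 5 or 7.5 mg/kg was given ip daily for 5 days with 30 mg/kg cyclophosphamide and 10 mg/kg BCL2 i-motif ligand. Diluent was given in place of any absent agent. Body weight and survival were followed.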

Mus musculus [17] = assay: Toxicity in SCID mouse xenografted with human U2932 cells assessed as survival at 7.5 mg/kg, ip administered for 5 consecutive days in presence of CPA; format: organism-based; settings: in vivo; how it was run: as §1
Mus musculus [18] = assay: Toxicity in scid mouse xenografted with human U2932 cells assessed as survival at 10 mg/kg, ip administered for 5 consecutive days cotreated with NSC-59276 and CPA; format: organism-based; settings: in vivo; how it was run: as §1
Mus musculus [19] = assay: Toxicity in scid mouse xenografted with human U2932 cells assessed as change in body weight at 10 mg/kg, ip administered for 5 consecutive days cotreated with NSC-59276 and CPA; format: organism-based; settings: in vivo; how it was run: as §1
Mus musculus [20] = assay: Reduction in Bcl2 mRNA level in SCID mouse xenografted with human U2932 cells at 10 mg/kg, ip administered for 5 consecutive days cotreated with CPA and NSC-59276 by qPCR method; format: functional, organism-based; how it was run: as §4

Cc1c2ccncc2c(C)c2c1[nH]c1ccc(OCCN(C)C)cc12.Cl.Cl
Activity (Mus musculus [1]): Non-Toxic | Activity (Homo sapiens [2]): Active | Activity (Homo sapiens [3]): inactive | Activity (Homo sapiens [4]): Dose-dependent effect | Activity (Homo sapiens [5]): Active | Activity (Homo sapiens [6]): Active | Activity (U2932 [7]): Active | Activity (U2932 [8]): Active | Activity (Mus musculus [9]): Active | Activity (Mus musculus [10]): inactive | Activity (Homo sapiens [11]): 100% | Activity (Homo sapiens [12]): 100% | Activity (Mus musculus [13]): Active | TGI (U2932 [14]): 46% | Activity (Mus musculus [15]): Active | Activity (Mus musculus [16]): Non-Toxic | Activity (Mus musculus [17]): Non-Toxic | Activity (Mus musculus [18]): Toxic | Activity (Mus musculus [19]): Toxic | Activity (Mus musculus [20]): Active
